Tests used:
hpol κ [1] = biological target: T1, hpol κ (Homo sapiens, UniProt Q9UBT6); assay: Gel-based primer extension assay; assay type: biochemical; conditions: 10 μM IAG-10, 1 nM hpol κ
T1 sequence (Q9UBT6 19-526): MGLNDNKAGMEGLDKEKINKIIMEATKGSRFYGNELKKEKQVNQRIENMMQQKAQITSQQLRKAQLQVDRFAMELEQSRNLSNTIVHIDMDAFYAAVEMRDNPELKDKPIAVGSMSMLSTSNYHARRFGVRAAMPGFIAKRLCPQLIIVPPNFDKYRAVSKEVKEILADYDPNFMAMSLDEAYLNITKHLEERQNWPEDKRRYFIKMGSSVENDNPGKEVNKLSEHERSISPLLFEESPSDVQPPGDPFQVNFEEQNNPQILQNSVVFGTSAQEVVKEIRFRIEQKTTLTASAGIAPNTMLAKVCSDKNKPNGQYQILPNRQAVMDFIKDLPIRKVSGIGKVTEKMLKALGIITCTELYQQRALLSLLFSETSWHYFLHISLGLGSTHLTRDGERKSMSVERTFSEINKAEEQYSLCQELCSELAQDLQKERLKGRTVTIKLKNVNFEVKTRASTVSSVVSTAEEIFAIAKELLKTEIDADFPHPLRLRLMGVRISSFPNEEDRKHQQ

hpol η = biological target: T2, hpol η (Homo sapiens, UniProt Q9Y253); assay: Gel-based primer extension assay; assay type: biochemical; conditions: 10 μM IAG-10, 2 nM hpol η
T2 sequence (Q9Y253 1-437): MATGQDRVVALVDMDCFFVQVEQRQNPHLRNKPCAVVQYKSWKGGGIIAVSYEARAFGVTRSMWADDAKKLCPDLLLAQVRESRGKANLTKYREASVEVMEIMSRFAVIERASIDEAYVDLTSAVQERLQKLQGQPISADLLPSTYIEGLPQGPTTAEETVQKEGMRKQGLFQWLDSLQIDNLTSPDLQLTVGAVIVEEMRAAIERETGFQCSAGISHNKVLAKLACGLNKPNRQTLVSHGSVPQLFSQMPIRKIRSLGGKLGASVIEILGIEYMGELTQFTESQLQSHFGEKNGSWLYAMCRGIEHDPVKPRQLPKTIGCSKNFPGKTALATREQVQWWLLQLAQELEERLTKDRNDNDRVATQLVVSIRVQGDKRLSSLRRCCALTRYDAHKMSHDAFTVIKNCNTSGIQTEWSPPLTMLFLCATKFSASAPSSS

[2] = biological target: DNA pol I from Mycobacterium tuberculosis (Tb pol I) (Mycobacterium tuberculosis, UniProt P9WNU5); assay: TAMRA strand-displacement selectivity assay, A-family pol; assay type: biochemical; conditions: 10 μM IAG-10, 10 nM Tb pol I
Chain of DNA pol I from Mycobacterium tuberculosis (Tb pol I) (P9WNU5 whole entry): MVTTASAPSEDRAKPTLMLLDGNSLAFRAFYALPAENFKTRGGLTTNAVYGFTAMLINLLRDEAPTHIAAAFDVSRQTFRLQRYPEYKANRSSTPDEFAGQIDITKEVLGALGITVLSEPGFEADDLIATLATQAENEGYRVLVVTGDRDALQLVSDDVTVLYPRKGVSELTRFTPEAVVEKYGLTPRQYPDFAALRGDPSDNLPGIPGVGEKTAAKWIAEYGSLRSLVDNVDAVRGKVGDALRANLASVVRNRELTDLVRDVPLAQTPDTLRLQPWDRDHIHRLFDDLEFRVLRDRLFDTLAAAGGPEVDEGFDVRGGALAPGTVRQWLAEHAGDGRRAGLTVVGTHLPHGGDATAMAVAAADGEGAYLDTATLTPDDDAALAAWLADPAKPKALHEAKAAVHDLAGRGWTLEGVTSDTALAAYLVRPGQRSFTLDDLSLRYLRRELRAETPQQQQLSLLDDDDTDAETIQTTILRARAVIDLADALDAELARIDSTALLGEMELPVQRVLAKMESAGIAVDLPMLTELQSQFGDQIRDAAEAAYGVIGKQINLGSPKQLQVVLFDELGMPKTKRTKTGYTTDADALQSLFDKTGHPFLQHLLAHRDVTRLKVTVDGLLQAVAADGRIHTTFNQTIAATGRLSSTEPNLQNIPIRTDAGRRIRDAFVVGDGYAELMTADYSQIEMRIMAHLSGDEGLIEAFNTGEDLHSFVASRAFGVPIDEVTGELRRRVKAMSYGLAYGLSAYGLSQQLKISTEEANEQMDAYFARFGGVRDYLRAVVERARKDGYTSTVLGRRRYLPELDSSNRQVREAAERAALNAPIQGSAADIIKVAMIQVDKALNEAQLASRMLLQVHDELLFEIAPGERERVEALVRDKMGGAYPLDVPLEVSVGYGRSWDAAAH

pol Dpo1 = biological target: T3, pol Dpo1 (Saccharolobus solfataricus, UniProt P26811); assay: TAMRA strand-displacement selectivity assay, B-family pol; assay type: biochemical, Sulfolobus solfataricus; conditions: 10 μM IAG-10, 25 nM Dpo1
T3 sequence (P26811 1-882): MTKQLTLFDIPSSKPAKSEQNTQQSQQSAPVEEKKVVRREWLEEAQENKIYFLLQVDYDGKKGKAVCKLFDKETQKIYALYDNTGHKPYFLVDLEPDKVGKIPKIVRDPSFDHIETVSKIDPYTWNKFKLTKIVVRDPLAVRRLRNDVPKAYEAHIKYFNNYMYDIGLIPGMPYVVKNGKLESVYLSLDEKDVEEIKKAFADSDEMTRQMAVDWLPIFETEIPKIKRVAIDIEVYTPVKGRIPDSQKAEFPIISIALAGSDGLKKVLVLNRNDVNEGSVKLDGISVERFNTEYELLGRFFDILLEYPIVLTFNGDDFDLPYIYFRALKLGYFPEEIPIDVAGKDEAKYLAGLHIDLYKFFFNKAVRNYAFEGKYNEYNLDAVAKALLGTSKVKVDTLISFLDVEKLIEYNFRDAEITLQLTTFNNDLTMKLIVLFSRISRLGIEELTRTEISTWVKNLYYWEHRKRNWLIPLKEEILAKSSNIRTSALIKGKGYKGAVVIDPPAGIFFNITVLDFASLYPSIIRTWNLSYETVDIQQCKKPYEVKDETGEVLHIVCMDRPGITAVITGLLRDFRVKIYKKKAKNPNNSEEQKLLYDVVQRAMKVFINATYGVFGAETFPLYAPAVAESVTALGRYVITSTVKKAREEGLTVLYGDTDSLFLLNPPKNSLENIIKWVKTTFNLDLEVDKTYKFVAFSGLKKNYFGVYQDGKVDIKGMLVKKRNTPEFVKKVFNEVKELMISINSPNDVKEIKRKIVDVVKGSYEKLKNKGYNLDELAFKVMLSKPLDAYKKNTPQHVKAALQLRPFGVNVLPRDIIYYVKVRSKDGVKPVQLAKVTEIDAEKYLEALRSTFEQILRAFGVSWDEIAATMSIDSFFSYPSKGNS

hpol λ = biological target: T4, hpol λ (Homo sapiens, UniProt Q9UGP5); assay: TAMRA strand-displacement selectivity assay, X-family pol; assay type: biochemical; conditions: 10 μM IAG-10, 10 nM hpol λ
T4 sequence (Q9UGP5 251-575 limits assumed): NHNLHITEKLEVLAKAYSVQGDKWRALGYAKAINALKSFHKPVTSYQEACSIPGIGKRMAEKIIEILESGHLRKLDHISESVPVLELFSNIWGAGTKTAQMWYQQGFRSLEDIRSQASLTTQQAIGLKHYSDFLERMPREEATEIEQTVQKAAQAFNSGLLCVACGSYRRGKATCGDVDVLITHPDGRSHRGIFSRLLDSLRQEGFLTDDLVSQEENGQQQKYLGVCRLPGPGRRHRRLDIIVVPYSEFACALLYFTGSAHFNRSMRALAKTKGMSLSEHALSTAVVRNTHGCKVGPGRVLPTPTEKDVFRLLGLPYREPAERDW

hpol κ [3] = biological target: T1, hpol κ; assay: HPG chemical footprinting with LC-MS; conditions: 10 μM hpol κ, IAG-10 20 and 100 μM, 500 μM HPG
[4] = system: hpol κ-deficient HAP-1 cells; assay: Clonogenic survival assay; assay type: cell-based, human
[5] = system: hpol κ-proficient HAP-1 cells; assay: supF mutagenesis assay; assay type: cell-based, human; conditions: 1 μM IAG-10, 24 h
In short: (§1)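 HAP-1 cells at ~80% confluency (IMDM, 10% FBS) lipofected for 24 h with pSP189 supF plasmid (10 μg per 10 cm dish), ±1 μM test compound. Plasmid was unmodified or pretreated with 100 mM MMS (HEPES pH 7.5, RT, 1 h). Recovered plasmid DpnI-digested, electroporated into E. coli MBM7070, plated on ampicillin/IPTG/X-gal. Mutation frequency = white/(blue + white); ≥10 000 colonies per condition; biological triplicate, mean ±SD.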

[6] = system: hpol κ-deficient HAP-1 cells; assay: supF mutagenesis assay; assay type: cell-based, human; conditions: 1 μM IAG-10, 24 h
In short: as §1

Cl.[H]/N=C(\N)NN=Cc1cn(C(=O)c2cccc3ccccc23)c2ccc(Cl)cc12 [IAG-10, (E)-2-((1-(1-naphthoyl)-5-chloro-1H-indol-3-yl)-methylene)hydrazine-1-carboximidamide hydrochloride]
polymerase activity in presence of compound (hpol κ [1]): only hpol κ was inhibited | polymerase activity in presence of compound (hpol η): only hpol κ was inhibited | polymerase activity in presence of compound [2]: only hpol κ activity was inhibited | polymerase activity in presence of compound (pol Dpo1): only hpol κ activity was inhibited | polymerase activity in presence of compound (hpol λ): only hpol κ activity was inhibited | change in the fraction of HPG-modified peptides containing Arg48 (hpol κ [3]): large increase | decrease in the fraction of HPG-modified peptides (Arg145, Arg149, Arg505) (hpol κ [3]): > 50% | colony formation ([4]; 0.5 μM IAG-10 alone): does not impair colony formation | colony forming ability, cotreatment over TMZ alone ([4]; TMZ + 0.5 μM IAG-10): did not show any significant reduction | mutation frequency, MMS-damaged DNA over undamaged control plasmid [5]: approximately twofold | mutation frequency, undamaged pSP189 plasmid [5]: did not change the mutation frequency | mutation frequency, control or MMS-damaged DNA [6]: did not alter the mutation frequency

— publication PMC7357868 (ACS chemical biology, 2019)
